The record followed here is ChEMBL document CHEMBL5625173, “Antimycobacterial pyridine carboxamides: From design to in vivo activity” (Eur J Med Chem, 2023).

The subject of series [1] is Mycobacterium tuberculosis. In words: Antimycobacterial activity against Mycobacterium tuberculosis MAT1 by alamar blue staining based microplate analysis. Format: functional. A general note: Alamar Blue is a resazurin reagent that responds to reducing activity.
Series [2] has as its system Mycolicibacterium smegmatis. In words: Antimycobacterial activity against Mycobacterium smegmatis by alamar blue staining based microplate analysis. Type of series: functional. The method, boiled down:
(§1)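 Microplate Alamar Blue assay, one of six mycobacterial strains tested (Mtb H37Rv, Mtb H37Ra, M. kansasii, M. avium, M. smegmatis, M. aurum); value reported as MIC.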

Series [3] concerns Mycobacterium avium. In words: Antimycobacterial activity against Mycobacterium avium by alamar blue staining based microplate analysis. Format: functional. The method, boiled down: (§2)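 Microplate Alamar Blue assay. MIC values read at pH 6.6 (neutral). One acidic-pH test at pH 5.6 is footnoted separately.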
A short description of series [4]: Drug metabolism in human liver microsomes assessed as M1 metabolite formation at 90 uM incubated for 3 hrs. Format: ADME, Microsome. The method in brief: (§3)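 Phase I metabolite identification: ammonium salt of the compound (for solubility) or its lactone, 90 μM, incubated with human liver microsomes for 3 h; metabolites detected by HPLC-MS, positive ion mode, by m/z.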
(In general: Microsomes from liver hold many membrane-bound enzymes, among them those of drug oxidation.)

Series [5] in a line: Cytotoxicity against human HepG2 cells assessed as inhibition of cell viability. Type of series: toxicity, cell-based.
Series [6] has as its system Mycobacterium tuberculosis. Nature of the series: Antimycobacterial activity against Mycobacterium tuberculosis IZAK by alamar blue staining based microplate analysis. Type of series: functional.
The test system of series [7] is Mycobacterium tuberculosis. Nature of the series: Antimycobacterial activity against Mycobacterium tuberculosis H37Rv by alamar blue staining based microplate analysis. Format: functional. The method, boiled down:
as §2

Series [8] in a line: Metabolic stability in human liver microsomes assessed as intrinsic clearance at 3 uM incubated for 45 mins by HPLC analysis. Format: ADME, Microsome. The settings on record: read-out: CLH. The method in brief: (§4)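 Ammonium salt or lactone, 3 μM, incubated with human liver microsomes at physiological pH; reactions stopped at 0, 5, 15, 30 and 45 min and analysed by HPLC-MS; k, t1/2 and intrinsic clearance calculated from the HPLC-MS records.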

Series [9] has as its system Mycolicibacterium aurum. In words: Antimycobacterial activity against Mycobacterium aurum by alamar blue staining based microplate analysis. Format: functional. The method, boiled down:
as §1

Series [10] has as its system Mycobacterium tuberculosis. In words: Antimycobacterial activity against Mycobacterium tuberculosis H37Ra by alamar blue staining based microplate analysis. Format: functional. The method, boiled down: as §2
Series [11] can be described thus: Drug metabolism in human liver microsomes assessed as M2 metabolite formation at 90 uM incubated for 3 hrs. Format: ADME, Microsome. The method, boiled down:
as §3

The subject of series [12] is Mycobacterium kansasii. Nature of the series: Antimycobacterial activity against Mycobacterium kansasii by alamar blue staining based microplate analysis. Type of series: functional. The method, boiled down: as §1
Series [13] is described as follows: Selectivity index, ratio of IC50 for cytotoxicity against human HepG2 cells to MIC for antimycobacterial activity against Mycobacterium tuberculosis H37Rv. Format: toxicity, cell-based. The note with it: read-out: Selectivity Index.
Series [14] in a line: Metabolic stability in human liver microsomes assessed as half life at 3 uM incubated for 45 mins by HPLC-MS analysis. Format: ADME, Microsome. The method in brief:
as §4

Series [15] relates to Mycobacterium tuberculosis. In words: Antimycobacterial activity against Mycobacterium tuberculosis H37Rv at 40 times MIC measured after 15 days in presence of methionine by alamar blue staining based microplate analysis. Format: functional, organism-based. The note with it: time 15.0 day.
The test system of series [16] is Mycobacterium tuberculosis. Nature of the series: Antimycobacterial activity against Mycobacterium tuberculosis H37Rv assessed as decreased synthesis of tri-acylglyerols at 1.5 to 6 ug/ml incubated for 24 hrs in presence of 14C acetate by TLC analysis. The note with it: dose 1.5-6 µg/ml. Format: functional, organism-based. The method, boiled down:
(§5)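 Mtb H37Rv cultures exposed to 0, 1.5, 3 or 6 μg/ml compound or its sodium salt for 24 h. 14C acetate then added and cells grown a further 24 h. Lipids and mycolic acids extracted; fatty acids derivatized to methyl esters. Separated by TLC on standard or AgNO3-impregnated plates in Solvent IV and visualized by autoradiography.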

The subject of series [17] is Mycobacterium tuberculosis. In words: Antimycobacterial activity against Mycobacterium tuberculosis H37Rv assessed as change in phospholipid production at 1.5 to 6 ug/ml incubated for 24 hrs in presence of 14C acetate by TLC analysis. The settings on record: dose 1.5-6 µg/ml. Type of series: functional, organism-based. The method, boiled down:
as §5

Series [18] relates to Mycobacterium tuberculosis. In words: Antimycobacterial activity against Mycobacterium tuberculosis H37Rv infected in mouse assessed as reduction in colony formation in spleen at 50 mg/kg administered for 28 days. Format: functional, organism-based. The settings on record: time 28.0 day. The method, boiled down:
(§6)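 Mice infected intranasally with Mtb H37Rv; infection allowed to develop four weeks. Then dosed for 28 days with sodium salt forms as water solution by gastric tube. Lung and spleen CFU determined and compared with untreated control group.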

For series [19], the system named is Mycobacterium tuberculosis. Nature of the series: Antimycobacterial activity against Mycobacterium tuberculosis H37Rv assessed as decreased synthesis of cyclopropyl-mycolic acid at 1.5 to 6 ug/ml incubated for 24 hrs in presence of 14C acetate by TLC analysis. Type of series: functional, organism-based. The settings on record: dose 1.5-6 µg/ml. The method in brief: as §5

The subject of series [20] is Mycobacterium tuberculosis. Nature of the series: Antimycobacterial activity against Mycobacterium tuberculosis H37Rv assessed as change in trehalose dimycolates production at 1.5 to 6 ug/ml incubated for 24 hrs in presence of 14C acetate by TLC analysis. The settings on record: dose 1.5-6 µg/ml. Type of series: functional, organism-based. The method in brief:
as §5

Series [21] relates to Mycobacterium tuberculosis. In words: Antimycobacterial activity against Mycobacterium tuberculosis H37Rv assessed as change in trehalose monomycolates production at 1.5 to 6 ug/ml incubated for 24 hrs in presence of 14C acetate by TLC analysis. Format: functional, organism-based. The settings on record: dose 1.5-6 µg/ml. The method, boiled down: as §5
The test system of series [22] is Mycobacterium tuberculosis. In words: Antimycobacterial activity against Mycobacterium tuberculosis H37Rv at 1 times MIC measured after 15 days in presence of methionine by alamar blue staining based microplate analysis. Type of series: functional, organism-based. The settings on record: time 15.0 day.
In series [23] the test system is Mycobacterium tuberculosis. Nature of the series: Antimycobacterial activity against Mycobacterium tuberculosis H37Rv assessed as decreased synthesis of methoxy-mycolic acid at 1.5 to 6 ug/ml incubated for 24 hrs in presence of 14C acetate by TLC analysis. Format: functional, organism-based. The note with it: dose 1.5-6 µg/ml. The method in brief:
as §5

Series [24] relates to Mycobacterium tuberculosis. In words: Antimycobacterial activity against Mycobacterium tuberculosis H37Rv infected in mouse assessed as reduction in colony formation in lungs at 50 mg/kg administered for 28 days. Format: functional, organism-based. The settings on record: time 28.0 day. The method in brief: as §6
Series [25] can be described thus: Drug metabolism in human liver microsomes assessed as M3 metabolite formation at 90 uM incubated for 3 hrs. Format: ADME, Microsome. The method, boiled down: as §3

Structures are written as SMILES. Values after ≈ are worked out from the molar mass of the structure shown. Active and inactive are the calls of the source. Bounds are passed on as bounds.

As a reminder, the MIC is the smallest concentration in the dilution series that meets the test's criterion for growth inhibition. Low values mean greater potency, high ones weaker potency. One may read the IC50 as the point on the concentration scale where inhibition reaches its midpoint. For orientation: half-life means the time needed for the level to fall by half in the phase considered. In the case of `O=C(Nc1ccc(C(=O)O)c(O)c1)c1ccc2ccccc2n1` [listing 1 of 2 here], the MIC in series [1] is 12.5 µg/mL (≈ 40.5 µM); in series [2] it was 31.2 µg/mL (≈ 101 µM); in series [3], 100 µg/mL (≈ 324 µM); in [6], 6.25 µg/mL (≈ 20.3 µM); in [7], 1.56 µg/mL (≈ 5.06 µM); in series [9] it was 15.6 µg/mL (≈ 50.7 µM). The values for the MIC in [10] and in series [12] were 31.2 µg/mL (≈ 101 µM) and 100 µg/mL (≈ 324 µM), respectively. Also, the Drug metabolism result in series [4] and in series [11] was “Metabolite_Detected” in each case. Also, the IC50 in [5] was over 1000 µM. The microsomal CLint at 3 µM in [8] is 2.2 µL/min/mg. Also, the selectivity ratio in series [13] stood at 198. The half-life at 3 µM in series [14] amounted to 10.5 h.

For `Nc1ccc(C(=O)O)c(O)c1` [AMINOSALICYLIC ACID], the minimum inhibitory concentration (MIC) in series [2] was 500 µg/mL (≈ 3270 µM); in series [3], 3.13 µg/mL (≈ 20.4 µM); in series [7], 3.13 µg/mL (≈ 20.4 µM); in [9] it was 250 µg/mL (≈ 1630 µM); in [10] it was 0.25 µg/mL (≈ 1.63 µM). The outcome in series [15] was inactive. Further, in series [5], the IC50 is over 1270 µM. In addition, the selectivity ratio in series [13] was 62.1.

Turning to `O=C(Nc1ccc(C(=O)O)c(O)c1)c1ccc2ccccc2n1` [listing 2 of 2 here], the outcome in series [16], in series [18], in series [19] and in series [23] was Active. For the same compound, the result in series [17], in [20], in series [21], in series [22] and in series [24] was inactive.

With `O=C(Nc1ccc(C(=O)O)c(O)c1)c1ccncc1`, the MIC in [2] is at least 125 µg/mL; in [3], 100 µg/mL (≈ 387 µM); in [7], 3.13 µg/mL (≈ 12.1 µM); in [9], at least 125 µg/mL; in series [10], at least 125 µg/mL; in [12] it was 50 µg/mL (≈ 194 µM). Also, the IC50 in series [5] was over 1000 µM. Besides, the selectivity ratio in series [13] was 82.5.

For `O=C(Nc1ccc2c(c1)OCOC2=O)c1ccc2ccccc2n1`, the MIC in series [1] was 50 µg/mL (≈ 156 µM); in series [2] it was at least 250 µg/mL; in series [3], over 100 µg/mL; in series [6], 50 µg/mL (≈ 156 µM); in series [7], 1.56 µg/mL (≈ 4.87 µM); in [9] it was at least 250 µg/mL. For the same compound, the MIC was 1.98 µg/mL (≈ 6.18 µM) in [10] and over 100 µg/mL in [12]. Moreover, the Drug metabolism entry in series [4], in series [11] and in series [25] was “Metabolite_Detected” each time. The IC50 in series [5] was over 25 µM. In series [8], the microsomal CLint at 3 µM was determined as 122 µL/min/mg. For the same compound, the selectivity ratio in series [13] is over 5.1. Also, the half-life at 3 µM in series [14] is 0.183 h.

Consider `O=C(Nc1ccc(C(=O)O)c(O)c1)c1cccc(C(F)(F)F)n1`, for which the MIC in series [2] came out at 250 µg/mL (≈ 766 µM); in [3] it was 12.5 µg/mL (≈ 38.3 µM); in [7] it was 3.13 µg/mL (≈ 9.59 µM); in [9], 62.5 µg/mL (≈ 192 µM); in series [10] it was 31.2 µg/mL (≈ 95.8 µM); in [12], 12.5 µg/mL (≈ 38.3 µM). Besides, the IC50 in series [5] is over 163 µM. Moreover, the selectivity ratio in series [13] turned out to be 34.1.

For `O=C(Nc1ccc(C(=O)O)c(O)c1)c1ccc(Cl)nc1`, the minimum inhibitory concentration (MIC) is at least 250 µg/mL in series [2]; 100 µg/mL (≈ 342 µM) in series [3]; 1.56 µg/mL (≈ 5.33 µM) in series [7]; at least 250 µg/mL in series [9]; 125 µg/mL (≈ 427 µM) in series [10]; 12.5 µg/mL (≈ 42.7 µM) in series [12]. For the same compound, in series [5], the IC50 was over 1000 µM. Besides, in series [18], the outcome was Active. Also, in series [13], the selectivity ratio was found to be 188. Moreover, in series [24], the outcome was inactive.
